Data on 48 sequences can be found in the EternaBench riboswitch data.

As usually defined, the apparent Kd is a dissociation constant that holds for the conditions of the assay.

In the series the test system is MS2 coat protein. Put plainly: apparent Kd, MS2 coat protein; higher = weaker binding; RNA-MaP array; FMN 200 µM where present. An outline of the steps: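 The titrant was SNAP-549-labelled MS2 coat protein, run from 0.7 or 1.5 nM in doubling steps to 3 µM. It was applied to designs transcribed by stalled E. coli RNA polymerase on Illumina sequencing-chip clusters, without ligand first and then with constant ligand, in 100 mM Tris-HCl pH 7.5, 80 mM KCl, 4 mM MgCl2, BSA, DTT, yeast tRNA and Tween-20. The apparent Kd is the median of filtered per-cluster binding-curve fits, with green signal normalised to red-channel RNA signal and control-cluster median Fmax.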

[1] abbreviates: designed as: OFF switch for flavin mononucleotide, no ligand.
Where [2] appears, read: ligand present: flavin mononucleotide, designed as: OFF switch for flavin mononucleotide.
Where [3] appears, read: designed as: ON switch for flavin mononucleotide, no ligand.
The mark [4] stands for this setting: ligand present: flavin mononucleotide, designed as: ON switch for flavin mononucleotide.

As for “AGCUGUGGCCGAGGAUAUCUGUUCCAUAUAACCGAAAUAUAAUCGGACAUGAGGAUCACCCAUGUAGAGAAGGCGGUCUCAGCA”, the “apparent Kd” value came to 22.7 nM under setting [1] and 24.8 nM under setting [2].
The corresponding values for “AAUCAUGUCCGAGGAUAUCUGGAAACAUUUUCAAGAGAAGGCGGACAUGAGGAUCACCCAUGUCUCUCCUCAUCAACUACAAAU” are 14.6 nM and 89 nM.
As to “ACUUAUGAAGGAUAUACUAGCGACAUGCACUCAACACACGCACAUGAGGAUCACCCAUGUAGAAGGUCAAACAU”, the “apparent Kd” value under setting [1] was 25.7 nM and the “apparent Kd” value under setting [2] worked out at 22.4 nM.
The corresponding values for “CGAUAUUAUGUCAGGAUAUACAUUGCGAAAGCAAUGUAGAAGGGACAUGAGGAUCACCCAUGUUCCUACUAUCG” are 12.3 nM and 15.7 nM.
For “GUCAGCUCGUGAGGAUAUACAACACUGCUUCGGCAGUGUAUUAAGAUAACAUGAGGAUCACCCAUGUAGAAGGCACGAGCUGAU”, the “apparent Kd” value turned out to be 5.58 nM under setting [1] and 8.48 nM under setting [2].
Consider “AGUAACAUGCUCAACAUGAGGAUCACCCAUGUACUCUCUUGUAAGGAUAUACAAUCGUAUUGAUAGUAGAAGGUACCAAUUAAG”, for which the “apparent Kd” value reads like this: under setting [3], 52.7 nM; under setting [4], 51.9 nM.
The corresponding values for “CGAAAAUUUCAGAAGGACCAAUUCCACAUGAGGAUCACCCAUGUCGAUGGUAGGAUAUGGAGUUGUGGACAGGGUGGAUGUUCC” are 122 nM and 12.6 nM.
As to “CCGGAAACGGGUAGCCUGACAUGAGGAUCACCCAUGUGAUCCUAGGAUAUGGAUCCUAAUUGGAUCCAGAAGGAGGUUGGCUAC”, the “apparent Kd” value runs as follows: under setting [3], 1280 nM; under setting [4], 368 nM.
Take “AUGCAACAUGAGGAUCACCCAUGUGAGGAUAUCGUAUACUACUGUUGCAAUACUUAGACGAGAAGGCACACCGU”: the “apparent Kd” value under setting [1] came out at 166 nM and the “apparent Kd” value under setting [2] was 174 nM.
Take “UGUUGUAUUACAGGAUAUCUAGUAAUUUUAUUUAGAGAAGGGUAUUCACAUGAGGAUCACCCAUGUAUAUACGAGGAAGUUGUG”: the “apparent Kd” value by setting is: under setting [3], 37 nM; under setting [4], 39.7 nM.
Regarding “UUAUUAUAUGUAGGAUAUGCAUAUAAUUAUUGUGCAGAAGGACAUGAGGAUCACCCAUGUAUAUUAUUAUUAUAUAUUAUAUAU”, the “apparent Kd” value reads like this: under setting [1], 24.9 nM; under setting [2], 14.3 nM.
The corresponding values for “CGCCACUUAACAGCGGCGCGGUCGAGAAGGGUACAUGAGGAUCACCCAUGUCACGUUCCUCCUGUACAGGAUAUCGUACGGGUA” are 65.6 nM and 117 nM.
“AAAAUCAAAUCAGGAUAUUCAUACACUACAUACGGAGAAGGGAUACAAUCAUGAGGACAUGAGGAUCACCCAUGUUGUGACCAU”: the “apparent Kd” value worked out at 102 nM under setting [3] and 54.8 nM under setting [4].
The matching figures for “UUAUAAAAUAUAGGAUAUGGAAACAUGAGGAUCACCCAUGUAUGAUAAGAUAAAUUAUGAUAUAGCCAGAAGGAUACAAUUUUU”: 37.3 nM and 35 nM.
The corresponding values for “UUUAAUCGAAACAUGAGGAUCACCCAUGUGUUGUAAUUAACAUAGGAUAUUUGUAUACUUUUGUAAGAGAAGGAUGAUAAUACU” are 22.4 nM and 15.8 nM.
On to “GCUAGUAUUGCAGGAUAUUGAGAAUAAUUAUUACAAGAAGGGCAUAACAUGAGGAUCACCCAUGUAUUCCUUAAUGAUACUAGC”, for which the “apparent Kd” value came to 6.31 nM under setting [1] and 7.13 nM under setting [2].
The matching figures for “GGCAAUAUGUAGGAUAUCGUAUCGGAAACGAUACGAGAAGGGCAAACAUGAGGAUCACCCAUGUUCUUCAAGCC”: 13 nM and 16.6 nM.
For the sequence “CUGUUACAUGAGGAUCACCCAUGUCAGGAUAUUUCUAUAGCGUCCUGCCGACGCAUAGAAAGAAGGGAUGGUGA”, the “apparent Kd” value turned out to be 48.6 nM under setting [1] and 83.8 nM under setting [2].
The matching figures for “AACAGCUCGUCAGGAUAUAUUAUAUUUAUAUGGCUGAAUGUACAUGAGGAUCACCCAUGUAGUUUGUAGAAGGGACGAGCUGAA”: 11.6 nM and 18.9 nM.
In the case of “GCGCCUCAGAACAUGAGGAUCACCCAUGUGCUGCGGGCGCCGUAGGAUAUGAUGGUACGCUACCAUCAGAAGGAUGAUGGUACC”, the “apparent Kd” value under setting [4] was found to be 5.02 nM.
For “UGGAAAUGCGAGAAGGACAUGAGGAUCACCCAUGUAGGAUAUCGACCUAGGUGCAGAUCGUUAUAGGAUCUCUUCGCUUGUAGG”, the “apparent Kd” value is, setting by setting: under setting [3], 16.5 nM; under setting [4], 7.08 nM.
Consider “AAUAAUCAGUAAGGAUAUACUAGCGAUUAGCUUGUAGAAGGUACAGUCUUAUGUAUAACAUGUUAACAUGAGGAUCACCCAUGU”, for which the “apparent Kd” value reads like this: under setting [3], 62.9 nM; under setting [4], 33.3 nM.
The corresponding values for “UGGUACUAGGGAGGAUAUGCGAAGAUACAUGAGGAUCACCCAUGUUUAAGAAUGCCGAGAGGCAACUAGAAGGCCCUAGUACCU” are 8.5 nM and 5.38 nM.
Regarding “GCGCGCGCAGGAUAUACAAUGCGCGCGCGAAAGUGUGUGUUACAUGAGGAUCACCCAUGUAGAAGGGUGUGUGU”, the “apparent Kd” value came to 539 nM under setting [1] and 492 nM under setting [2].
With “UCUACGCGAAUCAAGAUGGAUAGCACAUGAGGAUCACCCAUGUAGGAUAUGCUACACAAAGUGUAGCAGAAGGACAAGCGUAGA”, the “apparent Kd” value came to 26.5 nM under setting [1] and 38.3 nM under setting [2].
Consider “ACUAUACGAGGAUAUACUGACAGGCCUCAGGCAUACAUCAAACAUGAGGAUCACCCAUGUAGAAGGCGUAUACU”, for which the “apparent Kd” value worked out at 30.4 nM under setting [1] and 68.1 nM under setting [2].
The matching figures for “GUUACACAUGAGGAUCACCCAUGUAAGGAUAUGCUGCGGUCGCGAAAACGUGACUGCAGCAGAAGGUACACAUG”: 119 nM and 121 nM.
As for “ACGGUGGUCACAGGAUAUCCGGCGCGCGUGCCUGGAGAAGGGUGACUCAGAACCACAUGAGGAUCACCCAUGUGCCUUGCCGUA”, the “apparent Kd” value by setting is: under setting [3], 169 nM; under setting [4], 49.2 nM.
The matching figures for “AAAAAAAAAACUCAGGAUAUAGAUCGUUGAACAUGAGGAUCACCCAUGUAGUGAAAAGCGAAAAACUAGAAGGGAGGAAAAAAAAA”: 28.9 nM and 19.8 nM.
Take “UCUUUACUGGUCAGGAUAUACAUUCGCUACUCCUUGUAGAAGGGACAUGAGGAUCACCCAUGUACUUUACAUUC”: the “apparent Kd” value under setting [1] worked out at 18.5 nM and the “apparent Kd” value under setting [2] was found to be 19.5 nM.
As for “GGAUUACAUGAGGAUCACCCAUGUGAGGAUAUCGAUGUCCCUAGGAGCGUGCGGGACUCGAGAAGGCACUUGGA”, the “apparent Kd” value reads like this: under setting [1], 39.7 nM; under setting [2], 234 nM.
Take “AAGAAGUCAGGAUAUGCAUGGCGGGACUUGCGUCGUGGCGUGCAGAAGGGACAUGAGGAUCACCCAUGUGGAGU”: the “apparent Kd” value is, setting by setting: under setting [1], 155 nM; under setting [2], 241 nM.
Regarding “UUAUGUUUUGUAGGAUAUCAUUAGUUUUGUAUUUUAAUUGUAAUUUAGAUAUGAGAAGGACAUUUACAUGAGGAUCACCCAUGU”, the “apparent Kd” value came out at 20.3 nM under setting [1] and 14.2 nM under setting [2].
Take “AAGUCUGGAUGAGGAUAUCAGCUGUAACUGGCGUCGACAUGAGGAUCACCCAUGUUGCUAUAGGGUGAGAAGGCAUUUGGGCAA”: the “apparent Kd” value was found to be 43.1 nM under setting [3] and 28.8 nM under setting [4].
The corresponding values for “AGAGAGAGCACAGGAUAUCCGCGCACAUGUAGCGGAGAAGGGUGACCUUUUUGCACAUGAGGAUCACCCAUGUCCAGCACCACA” are 39.7 nM and 21.7 nM.
Take “GCUAAGAAAGGAUAUACACCGGUGAGCCGCUGAUUUCAGCAACAUGAGGAUCACCCAUGUAGAAGGUUUAUGGG”: the “apparent Kd” value was determined as 367 nM under setting [1] and 110 nM under setting [2].
Regarding “ACAAAUUAGUGAGGAUAUGCAUAAUUUAUAACUGCAGAAGGCACAAACCUCAAGACAUGAGGAUCACCCAUGUGGAAUAUAGAU”, the “apparent Kd” value under setting [1] came to 73 nM and the “apparent Kd” value under setting [2] came out at 182 nM.
The corresponding values for “GUGUACAGAGGAUAUACAUGAGCAUGGAAACAUGCAACUUCACAUGAGGAUCACCCAUGUAGAAGGCUGUACAC” are 25.1 nM and 111 nM.
As for “CGCUACGUUUCGUAGCAGUGUCAUCGAGAAGGCCCUGACAUGAGGAUCACCCAUGUUGUUACAUGGGAGGAUAUCGAUGAUACA”, the “apparent Kd” value stood at 12.8 nM under setting [3] and 4.99 nM under setting [4].
The matching figures for “AUGAGCAACACAGGAUAUCUACGUGACAGAGCGAGAGAAGGGUGGGCCCAUGACUUACAUGAGGAUCACCCAUGUAGCUCCAAA”: 39.9 nM and 97.2 nM.
With “UGCAUGCUAGGAUAUACGAAACAUUAGGGUUCUUUGUGUGAACAUGAGGAUCACCCAUGUAGAAGGAGCGUGCU”, the “apparent Kd” value turned out to be 151 nM under setting [1] and 38.5 nM under setting [2].
The corresponding values for “CACCGUUAAGUAGGAUAUCGUACAUGAGGAUCACCCAUGUAAUAAAUGAGAAUUUCGGAUGUAUGCGAGAAGGACUAAAUCGGC” are 49.3 nM and 43 nM.
The matching figures for “AGCAUGCUAGGAUAUACGAAACAUUAGGGUUCUUUGUAUAAACAUGAGGAUCACCCAUGUAGAAGGAGCGUGCA”: 46.1 nM and 169 nM.
Take “UGUCGGAGCAGAGGAUAUACAUGAGGAUCACCCAUGUAAGAAAGUGAAGCCUGGAAACAGGCAAUGUAGAAGGCUGCUCCGACA”: the “apparent Kd” value runs as follows: under setting [1], 12.4 nM; under setting [2], 86.3 nM.
The corresponding values for “GUUGUGCGAGGAUAUAUGUGAGGUUUGCCUCAACAGGUAAUACAUGAGGAUCACCCAUGUAGAAGGCGCAUGAG” are 102 nM and 589 nM.
Consider “ACAUGCAUAGCGAUAUGAUCGAGAGAUCAUGUCGCUAAAGUUAGAAGGACAUGAGGAUCACCCAUGUAGGAUAUGGGUGCAUGA”, for which the “apparent Kd” value by setting is: under setting [3], 641 nM; under setting [4], 48.7 nM.
The matching figures for “GUAGCAUACCAAGGAUAUUCAUAUAAUAAGUAAACAUGAGGAUCACCCAUGUAGUGAGAGCCUUGGGAGAAGGUGGAAUGCUAC”: 16.6 nM and 18.3 nM.
The matching figures for “GCGAUUUUGUAAGGAUAUACACGAGUUUUAAGUGUAGAAGGUGCUUACAUGAGGAUCACCCAUGUAUAAAUGUAUAAUAGUCGC”: 9.14 nM and 8.18 nM.
